Measurements taken from ChEMBL document CHEMBL2346602, “A potent bivalent Smac mimetic (SM-1200) achieving rapid, complete, and durable tumor regression in mice” (J Med Chem, 2013).
Active and inactive are the calls of the source. The calls are words filed in the database; no cut-off is given here.

Experiments:
MDA-MB-231 [1] = assay: Antitumor activity against human MDA-MB-231 cells xenografted in nude immunodeficient mouse assessed as tumor growth inhibition at 7.5 mg/kg, iv administered every week for 4 weeks measured over 76 days; assay type: functional, organism-based; design: dose 7.5 mg/kg
Method in brief: (§1)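 5 × 10⁶ MDA-MB-231 cells in 50% Matrigel injected subcutaneously, one tumor per mouse. Dosing began on day 28, at mean tumor volume 100 mm³. Tumor volume and body weight were tracked. Groups were compared by t test.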

MDA-MB-231 [2] = assay: Antitumor activity against human MDA-MB-231 cells xenografted in nude immunodeficient mouse assessed as tumor regression at 7.5 mg/kg, iv administered every week for 4 weeks measured over 76 days; assay type: functional, organism-based; design: dose 7.5 mg/kg; method in brief: as §1
MDA-MB-231 [3] = assay: Induction of apoptosis in human MDA-MB-231 cells assessed as PARP cleavage after 24 hrs by Western blot analysis; assay type: functional, cell-based
Method in brief: (§2)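 MDA-MB-231 cells were treated 24 h with graded concentrations. Lysates were made in Tris/NaCl/EDTA/SDS/NP-40 buffer with PMSF and protease inhibitors on ice, then run on 4−20% SDS-PAGE and blotted to PVDF. Blots were probed for cIAP1, cleaved PARP, and caspase-8, -9 and -3 (full-length and cleaved), with HRP chemiluminescent detection.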

Rattus norvegicus [4] = assay: Apparent volume of distribution during terminal phase in Sprague-Dawley rat at 1 mg/kg, iv; assay type: ADME, organism-based; design: dose 1 mg/kg, route intravenous; settings: in vivo
MDA-MB-231 [5] = assay: Induction of apoptosis in human MDA-MB-231 cells assessed as caspase-8 cleavage after 24 hrs by Western blot analysis; assay type: functional, cell-based; method in brief: as §2
MDA-MB-231 [6] = assay: Induction of apoptosis in human MDA-MB-231 cells assessed as apoptotic cells after 24 hrs by trypan blue assay; assay type: functional, cell-based
Method in brief: (§3)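 MDA-MB-231 cells were exposed to graded compound concentrations for 24 h and viability scored by trypan blue exclusion. Blue or morphologically unhealthy cells counted as dead. At least 100 cells per treatment were scored, in triplicate.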

MDA-MB-231 [7] = assay: Induction of apoptosis in human MDA-MB-231 cells assessed as caspase-3 cleavage after 24 hrs by Western blot analysis; assay type: functional, cell-based; method in brief: as §2
MDA-MB-231 [8] = assay: Induction of apoptosis in human MDA-MB-231 cells assessed as cIAP1 degradation at 0.3 nM after 24 hrs by Western blot analysis; assay type: functional, cell-based; method in brief: as §2
[9] = Elimination half life in Sprague-Dawley rat at 1 mg/kg, iv; assay type: ADME, organism-based; design: dose 1 mg/kg, route intravenous; settings: in vivo, read-out: beta t1/2 (converted)
MDA-MB-231 [10] = assay: Induction of apoptosis in human MDA-MB-231 cells assessed as apoptotic cells at 10 nM after 24 hrs by trypan blue assay relative to control; assay type: functional; method in brief: as §3
[11] = AUC in Sprague-Dawley rat at 1 mg/kg, iv; assay type: ADME, organism-based; design: dose 1 mg/kg, route intravenous; settings: plasma
Mus musculus = assay: Toxicity in nude immunodeficient mouse xenografted with human MDA-MB-231 cells assessed as body weight change at 3 to 10 mg/kg, iv administered every week for 4 weeks measured over 76 days; assay type: organism-based; design: dose 3-10 mg/kg, route intravenous; settings: in vivo, 1824 h; method in brief: as §1
[12] = Elimination half life in Sprague-Dawley rat at […], iv; assay type: ADME, organism-based; design: dose 2.5 mg/kg, route intravenous; settings: in vivo, read-out: beta t1/2 (converted)
MDA-MB-231 [13] = assay: Induction of apoptosis in human MDA-MB-231 cells xenografted in SCID mouse assessed as PARP cleavage at 5 mg/kg, iv after 4 to 24 hrs by Western blot analysis; assay type: functional, organism-based; design: dose 5 mg/kg
Method in brief: (§4)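 SCID mice carried subcutaneous dorsal MDA-MB-231 xenografts (5 × 10⁶ cells with Matrigel). At about 100 mm³, mice got a single iv dose of 5 mg/kg or vehicle. They were sacrificed at set time points, and tumor lysates were Western blotted for cIAP1, XIAP, caspase-3, PARP and cleaved PARP.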

MDA-MB-231 [14] = assay: Antitumor activity against human MDA-MB-231 cells xenografted in nude immunodeficient mouse assessed as tumor regression at 10 mg/kg/week, iv after 4 weeks relative to vehicle-treated control; assay type: functional; method in brief: as §1
[15] = AUC in Sprague-Dawley rat at […], iv; assay type: ADME, organism-based; design: dose 2.5 mg/kg, route intravenous; settings: plasma
MDA-MB-231 [16] = assay: Induction of apoptosis in human MDA-MB-231 cells xenografted in SCID mouse assessed as cIAP1 degradation at 5 mg/kg, after 2 to 24 hrs by Western blot analysis; assay type: functional, organism-based; design: dose 5 mg/kg; method in brief: as §4
MDA-MB-231 [17] = assay: Induction of apoptosis in human MDA-MB-231 cells xenografted in SCID mouse assessed as decrease in XIAP level at 5 mg/kg, iv after 8 to 24 hrs by Western blot analysis; assay type: functional, organism-based; design: dose 5 mg/kg; method in brief: as §4
MDA-MB-231 [18] = assay: Antitumor activity against human MDA-MB-231 cells xenografted in nude immunodeficient mouse assessed as tumor regression at 10 mg/kg/week, iv after 1 week relative to vehicle-treated control; assay type: functional; method in brief: as §1
MDA-MB-231 [19] = assay: Antitumor activity against human MDA-MB-231 cells xenografted in nude immunodeficient mouse assessed as tumor regression at 3 mg/kg/week, iv after 4 weeks relative to vehicle-treated control; assay type: functional; method in brief: as §1
MDA-MB-231 [20] = assay: Antitumor activity against human MDA-MB-231 cells xenografted in nude immunodeficient mouse assessed as tumor regression at 3 mg/kg/week, iv after 1 week relative to vehicle-treated control; assay type: functional; method in brief: as §1
MDA-MB-231 [21] = assay: Induction of apoptosis in human MDA-MB-231 cells assessed as cIAP1 degradation at 1 nM after 24 hrs by Western blot analysis; assay type: functional, cell-based; method in brief: as §2
Rattus norvegicus [22] = assay: Apparent volume of distribution during terminal phase in Sprague-Dawley rat at […], iv; assay type: ADME, organism-based; design: dose 2.5 mg/kg, route intravenous; settings: in vivo
MDA-MB-231 [23] = assay: Induction of apoptosis in human MDA-MB-231 cells xenografted in SCID mouse assessed as caspase 3 cleavage at 5 mg/kg, iv measured at 4 hrs by Western blot analysis; assay type: functional, organism-based; design: dose 5 mg/kg; method in brief: as §4

CC(=O)O[C@@]12CO[C@@H]1C[C@H](O)[C@@]1(C)C(=O)[C@H](O)C3=C(C)[C@@H](OC(=O)[C@H](O)[C@@H](NC(=O)OC(C)(C)C)c4ccccc4)C[C@@](O)([C@@H](OC(=O)c4ccccc4)[C@H]21)C3(C)C
TGI (MDA-MB-231 [1]): Active | Activity (MDA-MB-231 [2]): inactive

CN[C@@H](C)C(=O)N[C@H]1CCCC[C@H]2CC[C@@H](C(=O)N[C@@H](c3ccccc3)c3cn(CCCCc4ccc(CCCCn5cc([C@@H](NC(=O)[C@@H]6CC[C@@H]7CCCC[C@H](NC(=O)[C@H](C)NC)C(=O)N76)c6ccccc6)nn5)cc4)nn3)N2C1=O
Activity (MDA-MB-231 [3]): Dose-dependent effect | Vz/F (Rattus norvegicus [4]): 1 L/kg | Activity (MDA-MB-231 [5]): Dose-dependent effect | Activity (MDA-MB-231 [6]): Dose-dependent effect | Activity (MDA-MB-231 [7]): Dose-dependent effect | Activity (MDA-MB-231 [8]): Active | half-life [9]: 8.4 min | Activity (MDA-MB-231 [10]): >75% | AUC [11]: 221 ng·h/mL

CN[C@@H](C)C(=O)N[C@H]1CN(C(=O)Nc2ccc(NC(=O)N3CC[C@H]4CC[C@@H](C(=O)NC(c5ccccc5)c5ccccc5)N4C(=O)[C@@H](NC(=O)[C@H](C)NC)C3)cc2)CC[C@H]2CC[C@@H](C(=O)NC(c3ccccc3)c3ccccc3)N2C1=O
Activity (MDA-MB-231 [3]): Dose-dependent effect | Activity (Mus musculus): Non-toxic | half-life [12]: 4.9 h | Activity (MDA-MB-231 [5]): Dose-dependent effect | Activity (MDA-MB-231 [13]): Active | Activity (MDA-MB-231 [6]): Dose-dependent effect | Activity (MDA-MB-231 [7]): Dose-dependent effect | Activity (MDA-MB-231 [14]): 99% | Activity (MDA-MB-231 [10]): >75% | AUC [15]: 3770 ng·h/mL | Activity (MDA-MB-231 [16]): Active | Activity (MDA-MB-231 [17]): Active | Activity (MDA-MB-231 [18]): 88% | Activity (MDA-MB-231 [19]): 93% | Activity (MDA-MB-231 [20]): 55% | Activity (MDA-MB-231 [21]): Active | Vz/F (Rattus norvegicus [22]): 0.5 L/kg | Activity (MDA-MB-231 [23]): Active
